An excerpt weighted towards active compounds, which were near 1.4% of everything screened.
IDE inh: inhibits human insulin-degrading enzyme in HEK cells; P14735; FAbetaB cleavage, fluorescence polarization; inhibition, % at 5.59 µM; actives 0.41% (n = 320,000); AID 434962;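 active = percent inhibition above the average of all tested compounds plus 3 SD, set per screening campaign, cut at about 16% in these data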;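 also: IDE supplied by intact live HEK cells; FP after avidin binding of uncleaved biotin substrate so inhibition keeps polarization high; 0% = DMSO wells and 100% = 60 µM reference IDE inhibitor Ii1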
TPT1 inhibitor: C. albicans TPT1 enzyme inhibition. recombinant caTPT1, FP RNA substrate dephosphorylation. inhibition, % at 5 µM. actives 0.81% (n = 300,000). AID 1962;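 active = inhibition above the mean of all tested compounds plus 3 SD, set per screening campaign, cut at about 24% in these data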;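 also: plate controls were DMSO alone for no effect and ferristatin control at 100 nM for full effect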
CSN deneddyl inh: inhibitors of human CSN-mediated cullin deneddylation; Purified CSN, SCF-Nedd8-OG deneddylation, fluorescence polarization; inhibition, % at 12.5 µM; actives 0.38% (n = 360,000);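 active = pattern-corrected inhibition above about 35%, with an unprinted fluorescence ratio check between 0.5 and 1.5, limit read from the data, passing the limit was not always enough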;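 also: 0% = enzyme with substrate and 100% = substrate without enzyme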
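Detection – fluorescence polarization · System – HEK293T-derived human Csn5 enzyme · Controls – substrate-only high control, full reaction low control · Timing – 90 min, room temperature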
HNF4A DNA FP: change in binding of human HNF4 alpha to DNA | AID 1224865 | actives 0.3% (n = 360,000) | activity change, % at 10 µM | P41235 | HNF4a-FITC DNA binding, fluorescence polarization, 1 h; in the data active = activity change above about 30%, passing the limit was not always enough
IDE cell activ: IDE (human) activation, cell-based; P14735; HEK cells, FAbeta-B cleavage, fluorescence polarization; 0% vehicle, 100% cell-free pure enzyme wells; activation, % at 5.96 µM; actives 0.073% (n = 340,000); AID 493087;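 active = activation above the mean of all tested compounds plus 3 SD, set per screening campaign, cut at about 17% in these data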
caTPT1 confirm: TPT1 (C. albicans) inhibition, confirmation; inhibition, % at 5 µM; AID 2149; actives 74% (n = 2,400); recombinant caTPT1, fluorescence polarization, RNase T1 coupled; shares compounds with TPT1 inhibitor;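 active = inhibition above the primary screen limit, the mean inhibition of all tested compounds plus 3 SD, cut at about 25% in these data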
RNase T1 inh: counter-screen for TPT1 inhibitors: inhibitors of Aspergillus oryzae RNase T1; shares compounds with TPT1 inhibitor; RNase T1 cleavage, fluorescence polarization, 1536-well; actives 83% (n = 2,400); AID 2153; inhibition, % at 5 µM;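 active = inhibition above the solvent-only control well mean plus 3 SD, limit set per screening run, cut at about 23% in these data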;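 also: plate controls were DMSO wells with enzyme for no effect and wells without RNase T1 for full effect; inhibitors block cleavage so intact labeled substrate keeps polarization high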
An asterisk follows results filed as active.

How did COc1ccc(NC(=O)C2Cc3c(-c4cccc(NC(C)=O)c4)ccnc3O2)cn1 (stereo not drawn) do in these assays?
CSN deneddyl inh: -1; HNF4A DNA FP: -4

How did Cc1nn(-c2ccccc2)c(N2CCCC2)c1/C=C1\N=C(c2ccc(OC(C)C)cc2)OC1=O do in these assays?
IDE inh: -1; TPT1 inhibitor: 43*; CSN deneddyl inh: 0; HNF4A DNA FP: 1; IDE cell activ: 5; caTPT1 confirm: 73*; RNase T1 inh: 81*

What do the screens show for `CCN(CC)c1ccc2cc(C(=O)NCc3ccc(F)cc3)c(=N)oc2c1`?
IDE inh: 2; TPT1 inhibitor: 78*; CSN deneddyl inh: 7; HNF4A DNA FP: 65; IDE cell activ: -6; caTPT1 confirm: 109*; RNase T1 inh: 109*

What do the screens show for `O=C1CCSC2=C1SCc1sccc12`?
CSN deneddyl inh: 0; HNF4A DNA FP: -1

What do the screens show for `O=C1Nc2cc(C(=O)N3CCN(c4ccccc4F)CC3)ccc2NC1CSCc1ccccc1F` (stereo not drawn)?
IDE inh: 8; TPT1 inhibitor: 134*; caTPT1 confirm: 91*; RNase T1 inh: 99*

Results for Cc1cc([N+](=O)[O-])ccc1-c1ccc(/C=N/NC(=O)Cc2ccccc2)o1 ?
IDE inh: 2; TPT1 inhibitor: 24*; CSN deneddyl inh: -10; HNF4A DNA FP: -25; IDE cell activ: 0; caTPT1 confirm: 24*; RNase T1 inh: 37*

How did CC(=O)Nc1sc2c(c1-c1nc3ccccc3s1)CCN(C(C)C)C2 do in these assays?
IDE inh: 6; TPT1 inhibitor: 43*; CSN deneddyl inh: -75; HNF4A DNA FP: -6; IDE cell activ: -24; caTPT1 confirm: 47*; RNase T1 inh: 53*

How did O=C(NCCOc1ccccc1)C1C(=O)Nc2ccccc2C(=O)N1C1CCCCC1 (stereo not drawn) do in these assays?
CSN deneddyl inh: 3; HNF4A DNA FP: 1

What do the screens show for `CC(C)c1cccc(C(C)C)c1OCCCCCN1CCOCC1`?
IDE inh: 7; TPT1 inhibitor: 0; CSN deneddyl inh: -2; HNF4A DNA FP: 2

Results for CCN(CC)c1ccc(/C=N/OCC(=O)Nc2cccc(C)c2)cc1 ?
IDE inh: 4; TPT1 inhibitor: 34*; CSN deneddyl inh: 19; HNF4A DNA FP: 30; IDE cell activ: 2; caTPT1 confirm: 43*; RNase T1 inh: 56*

What do the screens show for `Cc1cc(N=Nc2ccc(C)c(N=Nc3cc(C)c(N)cc3N)c2)c(N)cc1N`?
IDE inh: -6; TPT1 inhibitor: 0; CSN deneddyl inh: -4; HNF4A DNA FP: 2; IDE cell activ: 7

Results for CN1CCc2c(sc3nc(NN)n(-c4ccc(Cl)cc4)c(=O)c23)C1 ?
IDE inh: 2; TPT1 inhibitor: 38*; CSN deneddyl inh: 14; HNF4A DNA FP: 19; IDE cell activ: 6; caTPT1 confirm: 18; RNase T1 inh: 24*

Results for CC[C@H](C)/C=C(C)/C=C/C1=CC2=CC(=O)[C@]3(C)OC(=O)[C@@H](C(C)=O)[C@@H]3C2=CO1 ?
IDE inh: -1; TPT1 inhibitor: 27*; CSN deneddyl inh: 12; HNF4A DNA FP: 4; IDE cell activ: 2; caTPT1 confirm: 29*; RNase T1 inh: 40*

Results for CCc1ccc(C2C(C#N)=C(N)SC(N)=C2C#N)cc1 ?
IDE inh: 4; TPT1 inhibitor: 106*; CSN deneddyl inh: -37; HNF4A DNA FP: 140; IDE cell activ: -4; caTPT1 confirm: 73*; RNase T1 inh: 86*

What do the screens show for `CCSc1nnc(NC(=O)CSc2sc3c(O)cc(=O)[nH]c3c2C#N)s1`?
IDE inh: -3; TPT1 inhibitor: 2; CSN deneddyl inh: 35; HNF4A DNA FP: -33; IDE cell activ: 2

How did Cn1cccc1/C=C1\SC(=S)N(NC(=O)c2ccc(F)cc2)C1=O do in these assays?
IDE inh: 13; TPT1 inhibitor: 97*; CSN deneddyl inh: 54*; HNF4A DNA FP: 91*; IDE cell activ: 3; caTPT1 confirm: 111*; RNase T1 inh: 118*

Results for CC(=O)c1cccc(NC(=O)C2Cc3c(-c4ccc5c(c4)OCO5)ccnc3O2)c1 (stereo not drawn) ?
CSN deneddyl inh: -4; HNF4A DNA FP: 3

What do the screens show for `O=C(O)C(=O)/C(=C\c1cccc2ccccc12)c1ccc2ccccc2n1`?
IDE inh: 5; TPT1 inhibitor: 49*; CSN deneddyl inh: 20; HNF4A DNA FP: 20; IDE cell activ: 3; caTPT1 confirm: 89*; RNase T1 inh: 102*

Results for C=CCc1c(C)nc(-c2ccccc2)nc1N/N=C/c1ccccc1 ?
IDE inh: 2; TPT1 inhibitor: 3; CSN deneddyl inh: 1; HNF4A DNA FP: -2; IDE cell activ: -1

Results for CCOC(=O)[C@]12CCCC=C1N(CCc1ccc(OC)c(OC)c1)C(=O)[C@H](CC(=O)N1CCCC1)C2 ?
CSN deneddyl inh: 0; HNF4A DNA FP: 2

What do the screens show for `Cc1cc2occ(CC(=O)N(C)CC(=O)Nc3ccc(F)cc3)c2cc1C`?
IDE inh: -3; TPT1 inhibitor: 0; CSN deneddyl inh: 1; HNF4A DNA FP: -1; IDE cell activ: 6

How did CN1CCN(c2ccc(Nc3ccnc4cc(Cl)ccc34)cc2)CC1 do in these assays?
IDE inh: 11; TPT1 inhibitor: -2; CSN deneddyl inh: 6; HNF4A DNA FP: -1; IDE cell activ: -18

How did Nc1nc2ccc(Cl)cc2cc1C(=O)NCCc1c[nH]c2ccccc12 do in these assays?
CSN deneddyl inh: -8; HNF4A DNA FP: -1

What do the screens show for `COC(=O)c1ccc(OCCN2C3=NCCN3c3ccccc32)cc1`?
IDE inh: 1; TPT1 inhibitor: 37*; CSN deneddyl inh: -4; HNF4A DNA FP: 0; IDE cell activ: 8; caTPT1 confirm: 1; RNase T1 inh: 4

How did COc1ccc(NS(=O)(=O)c2ccc(C)c(C(=O)NCC(c3ccco3)N(C)C)c2)cc1 (stereo not drawn) do in these assays?
IDE inh: 2; TPT1 inhibitor: 2; CSN deneddyl inh: -2; HNF4A DNA FP: -1; IDE cell activ: 2

How did CCOc1ccc(S(=O)(=O)Nc2nc3ccccc3nc2Nc2ccc(N3CCOCC3)cc2)cc1 do in these assays?
IDE inh: 5; TPT1 inhibitor: 28*; CSN deneddyl inh: -16; HNF4A DNA FP: -17; IDE cell activ: 2; caTPT1 confirm: 10; RNase T1 inh: 17

How did Oc1ccc(C[C@H]2CNC(=S)N2CC2CCCN2C[C@H](Cc2ccccc2)N2C[C@H](Cc3ccc(O)cc3)N(CC3CCCCC3)C2=S)cc1 (stereo partly drawn) do in these assays?
CSN deneddyl inh: 1; HNF4A DNA FP: -1
